Laboratory results taken from ChEMBL document CHEMBL2321760, “Design, synthesis, and biological evaluation of a series of benzo[de][1,7]naphthyridin-7(8H)-ones bearing a functionalized longer chain appendage as novel PARP1 inhibitors” (J Med Chem, 2013).

Test system: not listed separately
Assay: Cytotoxicity against Chinese hamster V79 cells expressing wild type BRCA2 assessed as growth inhibition
Assay type: cell-based, Cricetulus griseus
Settings: not given
Summary of the method: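 V79 (wild-type Chinese hamster lung fibroblasts) grown in RPMI-1640 with 10% FBS, 37 °C, 5% CO2. Six concentrations per test. CC50 is the concentration reducing proliferation and growth by 50%, calculated by Logit method from at least three independent tests.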

For O=C(N[C@@H]1C[C@H](O)c2ccccc21)c1cc(Cc2n[nH]c(=O)c3ccccc23)ccc1F (relative stereo), which CC50 is on record?
The CC50 was 1490 nM.

Which CC50 does the source give for O=C(NC1CNC(=O)c2ccccc21)c1cc(Cc2n[nH]c(=O)c3ccccc23)ccc1F (stereo unspecified) here?
Its CC50 is greater than 10000 nM.

With O=C1NCC2c3c(cccc31)CCN2C(=O)C1CCN(C(=O)c2cc(Cc3n[nH]c(=O)c4ccccc34)ccc2F)CC1 (stereo unspecified) as the compound, how does the CC50 read?
The CC50 was greater than 10000 nM.

Test system: not listed separately
Assay: Cytotoxicity against Chinese hamster BRCA2-deficient VC8 cells assessed as growth inhibition
Assay type: cell-based
Settings: Cricetulus griseus, V-C8
Summary of the method: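 V-C8 (BRCA2-deficient Chinese hamster lung fibroblasts) grown in F12 with 10% FBS, 37 °C, 5% CO2. Six concentrations per test. CC50 is the concentration reducing proliferation and growth by 50%, calculated by Logit method from at least three independent tests.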

Which CC50 does the source give for O=C(N[C@@H]1C[C@H](O)c2ccccc21)c1cc(Cc2n[nH]c(=O)c3ccccc23)ccc1F (relative stereo) here?
Its CC50 is 418 nM.

Which CC50 does the source give for O=C(NC1CNC(=O)c2ccccc21)c1cc(Cc2n[nH]c(=O)c3ccccc23)ccc1F (stereo unspecified) here?
Its CC50 is greater than 10000 nM.

For O=C1NCC2c3c(cccc31)CCN2C(=O)C1CCN(C(=O)c2cc(Cc3n[nH]c(=O)c4ccccc34)ccc2F)CC1 (stereo unspecified), which CC50 is on record?
The CC50 was greater than 1000 nM.

Test system: not listed separately
Assay: Cytotoxicity against human BRCA1-deficient MDA-MB-436 cells assessed as growth inhibition
Assay type: cell-based
Settings: not given
Summary of the method: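 Proliferation assay in BRCA1-mutant human breast cancer MDA-MB-436 cells. Six concentrations per test. CC50 calculated by Logit method from at least three independent tests.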

With O=C(N[C@@H]1C[C@H](O)c2ccccc21)c1cc(Cc2n[nH]c(=O)c3ccccc23)ccc1F (relative stereo) as the compound, how does the CC50 read?
The CC50 was 4520 nM.

For O=C1NCC2c3c(cccc31)CCN2C(=O)C1CCN(C(=O)c2cc(Cc3n[nH]c(=O)c4ccccc34)ccc2F)CC1 (stereo unspecified), which CC50 is on record?
Its CC50 is 344 nM.

Biological target: Poly [ADP-ribose] polymerase 1 (Homo sapiens, UniProt P09874)
Sequence (P09874 whole entry): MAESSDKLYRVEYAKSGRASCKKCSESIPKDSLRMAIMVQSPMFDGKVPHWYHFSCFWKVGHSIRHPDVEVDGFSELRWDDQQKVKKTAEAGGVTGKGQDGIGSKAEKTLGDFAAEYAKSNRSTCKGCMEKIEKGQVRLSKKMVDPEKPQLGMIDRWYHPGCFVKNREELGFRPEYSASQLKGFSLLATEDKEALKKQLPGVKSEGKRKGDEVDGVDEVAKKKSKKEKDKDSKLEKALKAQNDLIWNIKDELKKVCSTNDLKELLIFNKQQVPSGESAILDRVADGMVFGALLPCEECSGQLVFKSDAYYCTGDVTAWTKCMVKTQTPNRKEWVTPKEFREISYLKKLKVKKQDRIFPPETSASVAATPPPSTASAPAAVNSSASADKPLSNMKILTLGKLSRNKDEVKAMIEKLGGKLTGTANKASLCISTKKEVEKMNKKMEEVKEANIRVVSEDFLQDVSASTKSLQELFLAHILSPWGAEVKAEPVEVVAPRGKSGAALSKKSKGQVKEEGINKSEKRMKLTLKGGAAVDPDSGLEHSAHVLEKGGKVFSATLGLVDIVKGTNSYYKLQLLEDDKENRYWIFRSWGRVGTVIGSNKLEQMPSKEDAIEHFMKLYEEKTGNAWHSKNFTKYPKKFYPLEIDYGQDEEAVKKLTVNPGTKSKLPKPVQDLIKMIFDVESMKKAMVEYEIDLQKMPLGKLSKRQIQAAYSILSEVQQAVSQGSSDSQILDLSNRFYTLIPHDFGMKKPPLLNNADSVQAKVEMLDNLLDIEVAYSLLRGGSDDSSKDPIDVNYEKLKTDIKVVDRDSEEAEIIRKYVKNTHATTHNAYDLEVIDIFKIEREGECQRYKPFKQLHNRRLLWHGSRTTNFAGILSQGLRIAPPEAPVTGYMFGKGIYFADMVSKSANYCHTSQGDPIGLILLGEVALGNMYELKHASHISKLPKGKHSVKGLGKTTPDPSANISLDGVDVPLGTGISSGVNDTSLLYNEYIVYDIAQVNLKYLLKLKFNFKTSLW
Assay: Inhibition of human recombinant PARP1 after 1 hr by ELISA
Settings: not given

With O=C(CCN1CCc2cccc3c2C1CNC3=O)NCC(=O)N1CCN(c2ccccc2F)CC1 (stereo unspecified) as the compound, how does the IC50 read?
Its IC50 is 8960 nM.

Which IC50 does the source give for O=C1NCC2c3c(cccc31)CCN2CC(=O)N1CCn2c(nnc2C(F)(F)F)C1 (stereo unspecified) here?
The IC50 was greater than 10000 nM.

For O=C(CCN1CCc2cccc3c2C1CNC3=O)NCC(=O)N1CC=C(c2ccc(F)cc2)CC1 (stereo unspecified), which IC50 is on record?
Its IC50 is 1100 nM.

For O=C(CCN1CCc2cccc3c2C1CNC3=O)NCC(=O)N1CCN(c2ncccn2)CC1 (stereo unspecified), which IC50 is on record?
Its IC50 is 8520 nM.

For C[C@@H](NC(=O)CN1CCc2cccc3c2C1CNC3=O)C(=O)N1CC=C(c2ccc(F)cc2)CC1 (stereo partly specified), which IC50 is on record?
The IC50 was 210 nM.

Which IC50 does the source give for C[C@H](NC(=O)CN1CCc2cccc3c2C1CNC3=O)C(=O)N1CC=C(c2ccc(F)cc2)CC1 (stereo partly specified) here?
Its IC50 is 19 nM.

Which IC50 does the source give for COc1ccc(N2CCN(C(=O)CNC(=O)CCN3CCc4cccc5c4C3CNC5=O)CC2)cc1 (stereo unspecified) here?
Its IC50 is 8720 nM.

With O=C1NCC2c3c(cccc31)CCN2CC(=O)N1C[C@H]2CNC[C@H]2C1 (stereo partly specified) as the compound, how does the IC50 read?
Its IC50 is 8800 nM.

Which IC50 does the source give for O=C(CN1CCc2cccc3c2C1CNC3=O)N[C@H](Cc1ccccc1)C(=O)N1CC=C(c2ccc(F)cc2)CC1 (stereo partly specified) here?
Its IC50 is greater than 10000 nM.

Which IC50 does the source give for O=C(CN1CCc2cccc3c2C1CNC3=O)N[C@@H](Cc1ccccc1)C(=O)N1CC=C(c2ccc(F)cc2)CC1 (stereo partly specified) here?
Its IC50 is 490 nM.

Which IC50 does the source give for Cc1cc(Cc2ccc(F)c(C(=O)N3CCc4cccc5c4C3CNC5=O)c2)n[nH]c1=O (stereo unspecified) here?
Its IC50 is 210 nM.

For COc1ccc(N2CCN(C(=O)CNC(=O)CN3CCc4cccc5c4C3CNC5=O)CC2)cc1 (stereo unspecified), which IC50 is on record?
The IC50 was 300 nM.

For O=C1NCC2c3c(cccc31)CCN2CC(=O)N1CC2CCCNC2C1 (stereo unspecified), which IC50 is on record?
Its IC50 is 9350 nM.

For O=C(N[C@@H]1C[C@H](O)c2ccccc21)c1cc(Cc2n[nH]c(=O)c3ccccc23)ccc1F (relative stereo), which IC50 is on record?
Its IC50 is 4.81 nM.

Which IC50 does the source give for COc1ccc(N2CCN(C(=O)CNC(=O)CCCN3CCc4cccc5c4C3CNC5=O)CC2)cc1 (stereo unspecified) here?
The IC50 was 8890 nM.

With O=C(NC1CNC(=O)c2ccccc21)c1cc(Cc2n[nH]c(=O)c3ccccc23)ccc1F (stereo unspecified) as the compound, how does the IC50 read?
The IC50 was 86.3 nM.

Which IC50 does the source give for O=C1NCC2c3c(cccc31)CCN2C(=O)C1CCN(C(=O)c2cc(Cc3n[nH]c(=O)c4ccccc34)ccc2F)CC1 (stereo unspecified) here?
The IC50 was 1.9 nM.

Which IC50 does the source give for O=C1NCC2c3c(cccc31)CCN2CC(=O)N1CCC2CNCC21 (stereo unspecified) here?
Its IC50 is 9380 nM.
